Measured values from ChEMBL document CHEMBL1157609, “Discovery of vaniprevir (MK-7009), a macrocyclic hepatitis C virus NS3/4a protease inhibitor” (J Med Chem, 2010).

Tests used:
Hepatitis C virus [1] = assay: Antiviral activity against HCV Con1 infected in human HuH7 cells assessed as inhibition of viral replication after 24 hrs by replicon assay in presence of 50% normal human serum; type: functional, organism-based, Hepacivirus hominis; settings: Con1, Huh-7, 24 h
Procedure, shortened: (§1)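 Huh-7 cells stably carrying a bicistronic replicon (1b con1 or 2a JFH) seeded at 20000 cells/well and held 24 h at 37 °C/5% CO2 in DMEM with 10% FBS or 50% NHS. Compound added in DMSO (1% final) for a further 24 h. Cells fixed and permeabilized. Replicon RNA quantified by in situ hybridization of a radiolabeled neomycin-resistance probe (50 °C, 18 h), followed by RNase A treatment.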

[2] = Drug level in Sprague-Dawley rat liver at 5 mg/kg, po after 4 hrs by LC/MS analysis; type: ADME, organism-based; set-up: dose 5 mg/kg, route oral; settings: read-out: Drug uptake
Procedure, shortened: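 Rats given a single oral dose as a PEG400 solution (2.0 mL/kg). Liver collected at the terminal time point and homogenized in buffer. Drug extracted liquid-liquid and quantified by LC/MS against standards and QCs.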

[3] = Inhibition of HCV1b BK full length NS3/4A protease expressed in Escherichia coli after 1 hr by time-resolved fluorescence assay; set-up: species or system Hepatitis C virus (isolate BK)
Procedure, shortened: (§2)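 Full-length NS3/4A (1b BK or 2a JFH) purified from E. coli. TRF peptide substrate added at 100 nM final. Reaction run 1 h at RT, then quenched with 500 mM MES pH 5.5. Read at ex 340/em 615 nm with 400 μs delay. Ki from a four-parameter fit.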

Hepatitis C virus [4] = assay: Antiviral activity against HCV Con1 infected in human HuH7 cells assessed as inhibition of viral replication after 24 hrs by replicon assay in presence of 10% fetal bovine serum; type: functional, organism-based, Hepacivirus hominis; settings: Con1, Huh-7, 24 h; procedure, shortened: as §1
Hepatitis C virus [5] = assay: Antiviral activity against HCV JFH-1 infected in human HuH7 cells assessed as inhibition of viral replication after 24 hrs by replicon assay in presence of 10% fetal bovine serum; type: functional, organism-based, Hepacivirus hominis; settings: JFH-1, Huh-7, 24 h; procedure, shortened: as §1
[6] = Drug level in Sprague-Dawley rat liver at 5 mg/kg, po after 24 hrs by LC/MS analysis; type: ADME, organism-based; set-up: dose 5 mg/kg, route oral; settings: read-out: Drug uptake
Procedure, shortened: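 Single oral dose given as a PEG400 solution (2.0 mL/kg). Liver was collected at the terminal time point, homogenized in buffer, and processed by liquid-liquid extraction. Drug was quantified by LC/MS against standards and QCs.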

[7] = AUC in Beagle dog at 5 mg/kg, po by LC/MS analysis; type: ADME, organism-based, Canis lupus familiaris; set-up: dose 5 mg/kg, route oral; settings: plasma
[8] = Drug level in Beagle dog liver at 5 mg/kg, po after 2 hrs by LC/MS analysis; type: ADME, organism-based, Canis lupus familiaris; set-up: dose 5 mg/kg, route oral; settings: read-out: Drug uptake
[9] = Drug level in Beagle dog liver at 5 mg/kg, po after 24 hrs by LC/MS analysis; type: ADME, organism-based, Canis lupus familiaris; set-up: dose 5 mg/kg, route oral; settings: read-out: Drug uptake
[10] = AUC in monkey at 5 mg/kg, po by LC/MS analysis; type: ADME, organism-based, Macaca mulatta; set-up: dose 5 mg/kg, route oral; settings: rhesus monkey, plasma
[11] = Drug level in monkey liver at 5 mg/kg, po after 2 hrs by LC/MS analysis; type: ADME, organism-based, Macaca mulatta; set-up: dose 5 mg/kg, route oral; settings: rhesus monkey, read-out: Drug uptake
[12] = AUC in chimpanzee at 10 mg/kg, po by LC/MS analysis; type: ADME, organism-based, Pan troglodytes; set-up: dose 10 mg/kg, route oral; settings: plasma
Procedure, shortened: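 Two chimpanzees dosed orally by voluntary ingestion in a chocolate milk vehicle (0.67 mL/kg). Blood sampled at multiple times up to 24 h. Plasma analysed by liquid-liquid extraction and LC/MS against standards and QCs. Pharmacokinetic parameters calculated from the concentration data.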

[13] = Inhibition of HCV JFH-1 full length NS3/4A protease expressed in Escherichia coli after 1 hr by time-resolved fluorescence assay; set-up: species or system Hepatitis C virus JFH-1; procedure, shortened: as §2

| SMILES | concentration at 4 h [2] [nM] | IC50 (Hepatitis C virus [4]) [nM] | IC50 (Hepatitis C virus [5]) [nM] | concentration at 24 h [6] [nM] | AUC [7] [µM·h] | concentration at 2 h [8] [µM] | concentration at 24 h [9] [nM] | AUC [10] [µM·h] | concentration at 2 h [11] [nM] | AUC [12] [µM·h] | IC50 (Hepatitis C virus [1]) [nM] | Ki [3] [nM] | Ki [13] [nM] |
| --- | --- | --- | --- | --- | --- | --- | --- | --- | --- | --- | --- | --- | --- |
| CC[C@@H]1C[C@]1(NC(=O)[C@@H]1C[C@@H]2CN1C(=O)[C@H](C(C)(C)C)NC(=O)OCC(C)(C)CCCCc1cccc3c1CN(C3)C(=O)O2)C(=O)NS(=O)(=O)C1CC1 [VANIPREVIR] | 9900 | 3 | 9 | 400 | 1.2 | 34 | 500 | 0.05 | 3000 | 5.2 | 19 | 0.05 | 0.9 |
| C=C[C@@H]1C[C@]1(NC(=O)[C@@H]1C[C@@H]2CN1C(=O)[C@H](C1(C)CCCCC1)NC(=O)OCCC/C=C/c1cccc3c1CN(C3)C(=O)O2)C(=O)NS(=O)(=O)C1CC1 | 1600 | 4 | – | – | – | – | – | – | – | – | 38 | 0.06 | – |
| C=C[C@@H]1C[C@]1(NC(=O)[C@@H]1C[C@@H]2CN1C(=O)[C@H](C1CCCC1)NC(=O)OCCC/C=C/c1cccc3c1CN(C3)C(=O)O2)C(=O)NS(=O)(=O)C1CC1 | – | 4 | – | – | – | – | – | – | – | – | 23 | 0.04 | – |
| C=C[C@@H]1C[C@]1(NC(=O)[C@@H]1C[C@@H]2CN1C(=O)[C@H](C1CCCCC1)NC(=O)OCCC/C=C/c1cccc3c1CN(C3)C(=O)O2)C(=O)NS(=O)(=O)C1CC1 | 2800 | 3 | – | – | – | – | – | – | – | – | 24 | 0.02 | – |
| C=C[C@@H]1C[C@]1(NC(=O)[C@@H]1C[C@@H]2CN1C(=O)[C@H](CCCC)NC(=O)OCCC/C=C/c1cccc3c1CN(C3)C(=O)O2)C(=O)NS(=O)(=O)C1CC1 | 460 | 6 | – | – | – | – | – | – | – | – | 26 | 0.05 | – |
| C=C[C@@H]1C[C@]1(NC(=O)[C@@H]1C[C@@H]2CN1C(=O)[C@H](C(C)(C)C)NC(=O)OCCC/C=C/c1cccc(c1)CN(C)C(=O)O2)C(=O)NS(=O)(=O)C1CC1 | 450 | 28 | – | – | – | – | – | – | – | – | 42 | 0.14 | – |
| CC[C@@H]1C[C@]1(NC(=O)[C@@H]1C[C@@H]2CN1C(=O)[C@H](C(C)(C)C)NC(=O)OCCCCCc1cccc3c1CN(C3)C(=O)O2)C(=O)NS(=O)(=O)C1CC1 | 10700 | 10 | 140 | – | – | – | – | – | – | – | 35 | 0.18 | 4 |

Second part, led by results:

| concentration at 4 h [2] [nM] | IC50 (Hepatitis C virus [4]) [nM] | IC50 (Hepatitis C virus [5]) [nM] | concentration at 24 h [6] [nM] | AUC [7] [µM·h] | concentration at 2 h [8] [µM] | concentration at 24 h [9] [nM] | AUC [10] [µM·h] | concentration at 2 h [11] [nM] | AUC [12] [µM·h] | SMILES | IC50 (Hepatitis C virus [1]) [nM] | Ki [3] [nM] | Ki [13] [nM] |
| --- | --- | --- | --- | --- | --- | --- | --- | --- | --- | --- | --- | --- | --- |
| 440 | 12 | – | – | – | – | – | – | – | – | C=C[C@@H]1C[C@]1(NC(=O)[C@@H]1C[C@@H]2CN1C(=O)[C@H](C(C)C)NC(=O)OCCC/C=C/c1cccc3c1CN(C3)C(=O)O2)C(=O)NS(=O)(=O)C1CC1 | 28 | 0.04 | – |
| – | 98 | – | – | – | – | – | – | – | – | C=C[C@@H]1C[C@]1(NC(=O)[C@@H]1C[C@@H]2CN1C(=O)[C@H](C(C)(C)C)NC(=O)OCCC/C=C/c1ccccc1CN(C)C(=O)O2)C(=O)NS(=O)(=O)C1CC1 | 610 | 1.6 | – |
| 140 | 3 | – | – | – | – | – | – | – | – | C=C[C@@H]1C[C@]1(NC(=O)[C@@H]1C[C@@H]2CN1C(=O)[C@H](C(C)(C)C)NC(=O)OCCCCC/C=C/c1cccc3c1CN(C3)C(=O)O2)C(=O)NS(=O)(=O)C1CC1 | 23 | < 0.02 | – |
| 910 | 7 | 150 | – | – | – | – | – | – | – | C=C[C@@H]1C[C@]1(NC(=O)[C@@H]1C[C@@H]2CN1C(=O)[C@H](C(C)(C)C)NC(=O)OCCC/C=C/c1cccc3c1CN(C3)C(=O)O2)C(=O)NS(=O)(=O)C1CC1 | 32 | 0.05 | 2.6 |
| – | 16 | – | – | – | – | – | – | – | – | C=C[C@@H]1C[C@]1(NC(=O)[C@@H]1C[C@@H]2CN1C(=O)[C@H](C(C)(C)C)NC(=O)OCC/C=C/c1cccc3c1CN(C3)C(=O)O2)C(=O)NS(=O)(=O)C1CC1 | 390 | 0.1 | – |
| 3500 | 26 | – | – | – | – | – | – | – | – | C=C[C@@H]1C[C@]1(NC(=O)[C@@H]1C[C@@H]2CN1C(=O)[C@H](C(C)(C)C)NC(=O)OCCC/C=C/c1cccc3c1CN(CC3)C(=O)O2)C(=O)NS(=O)(=O)C1CC1 | 140 | 0.15 | – |
| – | 730 | – | – | – | – | – | – | – | – | C=C[C@@H]1C[C@]1(NC(=O)[C@@H]1C[C@@H]2CN1C(=O)[C@H](C(C)(C)C)NC(=O)OCCC/C=C/c1cccc3c1CCN(C3)C(=O)O2)C(=O)NS(=O)(=O)C1CC1 | 2900 | 8.3 | – |
| 520 | 7 | 66 | – | – | – | – | – | – | – | C=C[C@@H]1C[C@]1(NC(=O)[C@@H]1C[C@@H]2CN1C(=O)[C@H](C(C)(C)C)NC(=O)OCCCCCc1cccc3c1CN(C3)C(=O)O2)C(=O)NS(=O)(=O)C1CC1 | 27 | 0.04 | 0.9 |
| 3800 | 29 | 720 | – | – | – | – | – | – | – | CC[C@@H]1C[C@]1(NC(=O)[C@@H]1C[C@@H]2CN1C(=O)[C@H](C(C)(C)C)NC(=O)OCCC/C=C/c1cccc3c1CN(C3)C(=O)O2)C(=O)NS(=O)(=O)C1CC1 | 110 | 0.45 | 19 |
| 230 | 5 | – | – | – | – | – | – | – | – | C=C[C@@H]1C[C@]1(NC(=O)[C@@H]1C[C@@H]2CN1C(=O)[C@H](C(C)(C)C)NC(=O)OCCCC/C=C/c1cccc3c1CN(C3)C(=O)O2)C(=O)NS(=O)(=O)C1CC1 | 19 | 0.03 | – |
